Key:
[1] = Half life in Sprague-Dawley rat; type: ADME, organism-based; conditions: in vivo
Outline: (§1)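 Male Sprague–Dawley rats dosed intravenously and orally, with pharmacokinetic parameters derived from both routes.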

[2] = Distribution coefficient, log D of the compound; type: physicochemical; conditions: chromatographic hydrophobicity index (CHI) at pH 7.4
Outline: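 Measured hydrophobicity expressed as a chromatographic hydrophobicity index (CHI) logD at pH 7.4.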

[3] = Oral bioavailability in Sprague-Dawley rat; type: ADME, organism-based; conditions: in vivo; outline: as §1
[4] = Volume of distribution at steady state in Sprague-Dawley rat; type: ADME, organism-based; conditions: in vivo, read-out: Vdss; outline: as §1
[5] = Plasma clearance in Sprague-Dawley rat; type: ADME, organism-based; outline: as §1
[6] = Dissociation constant, pKa of the compound; type: physicochemical

| Structure (SMILES) | logD [2] | other results |
| --- | --- | --- |
| O=C1C(NS(=O)(=O)/C=C/c2ccc(Cl)s2)CCN1c1ccc(-n2ccnc2CN2CCOCC2)cc1F (configuration not stated) | 2.28 | pKa [6]: 5.75 |
| CN(C)Cc1nccn1-c1ccc(N2CCC(NS(=O)(=O)c3ncc(-c4ccc(Cl)s4)s3)C2=O)c(F)c1 (configuration not stated) | 2.75 |  |
| O=C1C(NS(=O)(=O)/C=C/c2ccc(Cl)s2)CCN1c1ccc(-n2ccnc2CN2CCC(F)C2)cc1F (configuration not stated) | 2.58 |  |
| CN(C)Cc1ccn(-c2ccc(N3CCC(NS(=O)(=O)c4cc5ccc(Cl)cc5s4)C3=O)c(F)c2)n1 (configuration not stated) | 2.4 |  |
| CN(C)Cc1nccn1-c1ccc(N2CCC(NS(=O)(=O)c3ccc4[nH]cc(Cl)c4c3)C2=O)c(F)c1 (configuration not stated) | 1.76 |  |
| CN(C)Cc1nocc1-c1ccc(N2CCC(NS(=O)(=O)/C=C/c3ccc(Cl)s3)C2=O)c(F)c1 (configuration not stated) | 3.29 |  |
| C/C(=C\S(=O)(=O)NC1CCN(c2ccc(-n3cnc(CN(C)C)c3)cc2F)C1=O)c1ccc(Cl)s1 (configuration not stated) | 1.64 |  |
| CN(C)Cc1nccn1-c1ccc(N2CCC(NS(=O)(=O)c3ccc4cc(Cl)ccc4c3)C2=O)c(F)c1 (configuration not stated) | 2.55 |  |
| CN(C)Cc1nccn1-c1ccc(N2CCC(NS(=O)(=O)c3ccc4c(Cl)c[nH]c4c3)C2=O)c(F)c1 (configuration not stated) | 1.98 |  |
| CN(C)Cc1cn(-c2ccc(N3CCC(NS(=O)(=O)c4cc5ccc(Cl)cc5s4)C3=O)c(F)c2)cn1 (configuration not stated) | 1.82 |  |
| CN(C)Cc1nccn1-c1ccc(N2CCC(NS(=O)(=O)c3cc4cc(Cl)ccc4s3)C2=O)c(F)c1 (configuration not stated) | 2.59 |  |
| C/C(=C\S(=O)(=O)NC1CCN(c2ccc(-n3cncc3CN(C)C)cc2F)C1=O)c1ccc(Cl)s1 (configuration not stated) | 2.31 |  |
| CN(C)Cc1nccn1-c1ccc(N2CCC(NS(=O)(=O)c3cc4ccc(Cl)cc4s3)C2=O)c(F)c1 (configuration not stated) | 2.58 |  |
| CN(C)Cc1ccnn1-c1ccc(N2CCC(NS(=O)(=O)c3cc4ccc(Cl)cc4s3)C2=O)c(F)c1 (configuration not stated) | 3.35 |  |
| C/C(=C\S(=O)(=O)NC1CCN(c2ccc(-n3ccc(CN(C)C)n3)cc2F)C1=O)c1ccc(Cl)s1 (configuration not stated) | 2.2 |  |

Further lines, with some results ahead:

| logD [2] | Structure (SMILES) | other results |
| --- | --- | --- |
| 2.44 | C/C(=C\S(=O)(=O)NC1CCN(c2ccc(-n3ccnc3CN(C)C)cc2F)C1=O)c1ccc(Cl)s1 (configuration not stated) | half-life [1]: 48 min; bioavailability [3]: 16%; Vd [4]: 0.7 L/kg; clearance [5]: 18 mL/min/kg |
| 2.21 | O=C1C(NS(=O)(=O)/C=C/c2ccc(Cl)s2)CCN1c1ccc(-n2ccnc2CN2CCCC2)cc1F (configuration not stated) | pKa [6]: 7.95 |
| 1.7 | CNCc1nccn1-c1ccc(N2CCC(NS(=O)(=O)/C=C/c3ccc(Cl)s3)C2=O)c(F)c1 (configuration not stated) |  |
| 2.54 | CN(C)Cc1nccn1-c1ccc(N2CCC(NS(=O)(=O)/C=C/c3ccc(Cl)s3)C2=O)c(F)c1 (configuration not stated) | half-life [1]: 60 min; bioavailability [3]: 52%; Vd [4]: 0.6 L/kg; clearance [5]: 13 mL/min/kg; pKa [6]: 7.26 |
| 2.48 | CCN(C)Cc1nccn1-c1ccc(N2CCC(NS(=O)(=O)/C=C/c3ccc(Cl)s3)C2=O)c(F)c1 (configuration not stated) |  |
| 2.32 | CN(C)Cc1nccn1-c1ccc(N2CCC(NS(=O)(=O)CCc3ccc(Cl)s3)C2=O)c(F)c1 (configuration not stated) | half-life [1]: 48 min; bioavailability [3]: 10%; Vd [4]: 1.1 L/kg; clearance [5]: 39 mL/min/kg |
| 2.7 | CC(C)N(C)Cc1nccn1-c1ccc(N2CCC(NS(=O)(=O)/C=C/c3ccc(Cl)s3)C2=O)c(F)c1 (configuration not stated) |  |
